According to ChEMBL document CHEMBL4834471 (J Med Chem, 2021):
Calls of active or inactive are those of the source. No cut-off for these calls is given here.

Columns and labels:
Mus musculus [1] = assay: Antiinflammatory activity BALB/c mouse assessed as restoration of salbutamol-induced adrenergic bronchial relaxation at 10 mg/kg, po administered on day 0 and 7 and measured upto 21 days; format: functional, organism-based; conditions: time day <=21
[2] = Drug concentration in plasma of mouse at 10 mg/kg, po within 1 hr; format: ADME, organism-based
[3] = Drug metabolism in human liver-on-chip assessed as compound oxidization at 12a' or 13' of omega-carboxylic acid incubated for 48 hrs by UPLC-MS/MS anlaysis; format: ADME, tissue-based
Outline: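 Liver-on-chip built from differentiated HepaRG cells (hepatocyte-like and biliary-like) with a HUVEC endothelial layer. Loaded with compound at 1 μM and incubated 48 h; compound and metabolites quantified from extracted chromatograms; n = 3 independent experiments.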

Keratinocyte [4] = assay: Antiinflammatory activity in cytokine cocktail-induced reconstructed human epidermis model assessed as attenuation of epidermal disorganization at 5 to 25 uM after 4 days by HE staining based assay; format: functional, cell-based; conditions: dose 5-25 µM, time 4.0 day
Outline: (§1)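 Reconstructed human epidermis exposed to compound and stressed with a cytokine cocktail for 4 days. Readouts: IL-8 in growth medium, H&E morphology, transepidermal water loss, stratum corneum permeability to Lucifer yellow with DAPI nuclear stain, and surface pH. n = 2–3 independent experiments.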

Mus musculus [5] = assay: Antiinflammatory activity against ovalbumin-induced airway hyperreactivity in BALB/c mouse assessed as reduction in LTB4 and isomers level in lung tissue at 10 mg/kg, po pretreated with compound for 60 mins prior to ovalbumin stimulation on day 0 and 7 and […] by UPLC-MS/MS analysis; format: functional, organism-based
Outline: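 Mice gavaged with 10 mg/kg 60 min before ovalbumin sensitization on days 0 and 7. Lung tissue taken on […] and LTB4 plus its isomers quantified as pg/mg lung tissue; n = 5 mice; two-tailed unpaired t-test of log data.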

Keratinocyte [6] = assay: Antiinflammatory activity in cytokine cocktail-induced reconstructed human epidermis model assessed as decrease in pH at 5 to 25 uM after 4 days; format: functional, cell-based; conditions: dose 5-25 µM, time 4.0 day; outline: as §1
[7] = Cytotoxicity against human PBMC assessed as reduction in metabolic activity at <=1 uM after 2 to 24 hrs by MTT assay; conditions: time 2-24 hrs
Outline: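 PBMC at 2 × 10^6/mL in monocyte medium treated 2 or 24 h at 37 °C, 5% CO2, with 0.1% DMSO vehicle. MTT added for 4 h in the dark, formazan solubilized in SDS/HCl, absorbance read at 570 nm.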

[8] = Drug concentration in plasma of CD-1 mouse at 30 mg/kg, po after 30 mins; format: ADME, organism-based
Outline: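 Oral dosing at 30 mg/kg in zymosan peritonitis; mice killed 30 min after zymosan injection. Compound concentrations measured in plasma and in peritoneal exudate.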

Mus musculus [9] = assay: Antiinflammatory activity in zymosan-induced CD-1 mouse peritonitis model assessed as reduction in vascular permeability at 10 mg/kg, ip preincubated with compound for 30 mins followed by zymosan addition and measured after 30 mins; format: functional, organism-based; conditions: time 60.0 min
Outline: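 Zymosan peritonitis with compound 10 mg/kg i.p. Vascular permeability assessed at 30 min after zymosan. Exudate LTB4 (ELISA) and peritoneal immune cell infiltration assessed at 4 h. Two-tailed unpaired t-test of log data.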

Keratinocyte [10] = assay: Antiinflammatory activity in cytokine cocktail-induced reconstructed human epidermis model assessed as effect on TSLP expression at 5 to 25 uM after 4 days by ELISA; format: functional, cell-based; conditions: dose 5-25 µM, time 4.0 day
Keratinocyte [11] = assay: Cytotoxicity against human Keratinocytes assessed as reduction in cell viability at 10 to 100 uM after 24 hrs by MTT assay; format: cell-based; conditions: dose 10-100 µM
[12] = molecular target: T1, Prostaglandin E synthase (Homo sapiens) (UniProt O14684); assay: Inhibition of mPGES-1 activity in IL-1beta treated human A549 cells assessed as reduction in PGE2 formation at 10 uM using PGH2 as substrate preincubated for 15 mins followed by substrate addition and measured after 1 min; format: cell-based; conditions: time 16.0 min
T1 sequence (whole entry): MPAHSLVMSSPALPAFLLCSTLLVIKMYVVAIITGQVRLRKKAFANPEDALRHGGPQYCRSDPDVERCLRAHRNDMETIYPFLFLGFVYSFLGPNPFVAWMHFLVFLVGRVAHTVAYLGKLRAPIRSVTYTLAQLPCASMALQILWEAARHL

[13] = molecular target: T2, Bifunctional epoxide hydrolase 2 (Homo sapiens) (UniProt P34913); assay: Inhibition of recombinant human sEH expressed in Sf9 insect cells at 10 uM using PHOME as substrate preincubated for 10 mins followed by substrate addition and measured after 60 mins by fluorescence microplate method; conditions: time 70.0 min
T2 sequence (whole entry): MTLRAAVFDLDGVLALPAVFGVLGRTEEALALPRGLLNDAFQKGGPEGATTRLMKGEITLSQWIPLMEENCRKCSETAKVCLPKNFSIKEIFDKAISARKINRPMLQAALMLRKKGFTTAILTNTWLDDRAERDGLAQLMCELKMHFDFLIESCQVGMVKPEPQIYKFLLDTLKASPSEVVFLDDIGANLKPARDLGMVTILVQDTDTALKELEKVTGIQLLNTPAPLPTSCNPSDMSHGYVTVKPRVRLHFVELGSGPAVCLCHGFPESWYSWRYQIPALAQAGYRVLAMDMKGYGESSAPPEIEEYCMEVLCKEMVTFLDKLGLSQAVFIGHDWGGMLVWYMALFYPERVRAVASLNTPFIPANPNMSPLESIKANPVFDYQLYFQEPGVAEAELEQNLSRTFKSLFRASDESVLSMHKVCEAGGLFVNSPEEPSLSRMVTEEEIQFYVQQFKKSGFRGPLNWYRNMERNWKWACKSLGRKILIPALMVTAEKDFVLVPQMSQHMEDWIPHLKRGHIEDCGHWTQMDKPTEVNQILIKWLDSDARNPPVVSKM

Mus musculus [14] = assay: Antiinflammatory activity in zymosan-induced CD-1 mouse peritonitis model assessed as increase in RvE3 levels at 10 mg/kg, po preincubated with compound for 60 mins followed by zymosan addition and measured after 30 mins by UPLC-MS/MS analysis; format: functional, organism-based; conditions: time 90.0 min
Outline: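 Oral dosing at 10 mg/kg in zymosan peritonitis; mice killed 30 min after zymosan. Peritoneal exudate lipid mediators and fatty acids profiled by UPLC-MS/MS, with LTC4 measured by ELISA; results expressed as fold change versus vehicle.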

For `C/C(=C\CC/C(C)=C/CC[C@]1(C)CCc2c(C)c(O)c(C)c(C)c2O1)CCC=C(CO)CO`, the Activity (Mus musculus [1]) was “Active”, the concentration at 1 h [2] was 30 nM and the Drug metabolism [3] was “Metabolite_Detected”. For the same compound, the Activity (Keratinocyte [4]) was “Active”, the Activity (Mus musculus [5]) was “Active” and the Activity (Keratinocyte [6]) was “Active”. For the same compound, the Activity [7] was “Non-Toxic”, the concentration at 0.5 h [8] was 20 nM and the Activity (Mus musculus [9]) was “Active”. The Activity (Keratinocyte [10]) was “inactive”, the Activity (Keratinocyte [11]) was “Non-Toxic” and the inhibition [12] was “Active”. The inhibition [13] was “inactive” and the Activity (Mus musculus [14]) was “Active”.
